Experimental findings from ChEMBL document CHEMBL4190207, “Lignans from the Roots of Taxus wallichiana and Their α-Glucosidase Inhibitory Activities” (J Nat Prod, 2017) are described below.

pIC50: −log10 of the molar value.

The assay in a line: Inhibition of Saccharomyces cerevisiae alpha-glucosidase using p-nitrophenyl-alpha-D-glucopyranoside as substrate after 30 mins. In short, it runs like this: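 Reaction started by adding 3 mM p-nitrophenyl-α-D-glucopyranoside and 0.2 U/mL α-glucosidase (both stock concentrations) in 0.01 M phosphate buffer, pH 7.0, to the sample solution. Incubated at 37 °C for 30 min, then stopped with 0.1 M Na2CO3. Activity read as absorbance at 401 nm. IC50 is the concentration giving 50% inhibition of enzyme activity. Acarbose was the positive control.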
As usually defined, the pIC50 is −log10 of the IC50, conventionally taken in molar units. With `COc1cc2c(cc1O)C1c3cc(O)c(O)cc3C(=O)C(C2)C1CO` (stereo unspecified), the negative logarithm of the IC50 (pIC50) is 3.87.
`COc1cc(C[C@H]2C(=O)OC[C@@H]2C(=O)c2ccc(O)c(OC)c2)ccc1O` gave a pIC50 of 4.10.
As for `COc1cc([C@H]2c3cc(O)c(OC)cc3C[C@H]3[C@H](OC)OC[C@H]23)ccc1O`, the figure is 4.45; as for `COc1cc(C[C@H]2[C@@H](OC)OC[C@@H]2[C@H](OC)c2ccc(O)c(OC)c2)ccc1O`, 3.88.
As for `COc1cc([C@H]2c3cc(O)c(OC)cc3C[C@H]3[C@@H](OC)OC[C@H]23)ccc1O`, the figure is 4.41; as for `COc1cc2c(cc1O)C1c3cc(OC)c(O)cc3C(=O)C(C2)C1CO` (stereo unspecified), 4.28.
The figure for `COc1cc([C@@H](OC)[C@@H]2CO[C@H](c3ccc(O)c(OC)c3)[C@@H]2CO)ccc1O` (relative stereo) is 3.77.
With `COc1cc([C@H]2OC[C@@H]([C@@H](OC)c3ccc(O)c(OC)c3)[C@H]2CO)ccc1O` (relative stereo), the pIC50 is 4.37. This pIC50 is 0.60 log units higher than that of the compound before.
As for `C[C@H]1O[C@H](O[C@H]2[C@H](O)[C@@H](O)[C@@H](O[C@H]3[C@H](O)[C@@H](O)C(O)O[C@@H]3CO)O[C@@H]2CO)[C@H](O)[C@@H](O)[C@@H]1N[C@H]1C=C(CO)[C@@H](O)[C@H](O)[C@H]1O` (stereo partly specified) [ACARBOSE], the figure is 3.67; as for `COc1cc([C@H]2c3cc(O)c(OC)cc3C[C@H]3C(=O)OC[C@H]23)ccc1O` [ALPHA-CONIDENDRIN], 3.71; as for `COc1cc(C[C@H]2COC(=O)[C@@H]2Cc2ccc(O)c(OC)c2)ccc1O` [MATAIRESINOL], 3.76.
